Results gathered from unrelated publications.
Lines come from different studies, so protocols differ.
Target: Carbonic anhydrase 2 (CA2, Homo sapiens, UniProt P00918)
Effect on: enzyme activity
Mode: inhibitor

SMILES | assay | endpoint | result
O=C(Nc1ccc2c(c1)C=CCP(=O)(O)O2)c1ccc2ccccc2c1 | stopped-flow | Ki | > 10000 nM
CC(C)c1cc2c(c(O)c1O)[C@@]13CCCC(C)(C)[C@@H]1[C@H](OC3=O)[C@H]2O |  | IC50 | 4.18 nM
O=C(Nc1ccc2c(c1)C=CCP(=O)(O)O2)c1ccc(F)cc1 | stopped-flow | Ki | > 10000 nM
CC(C)c1cc2c(c(O)c1O)[C@@]13CCCC(C)(C)[C@@H]1C[C@@H]2OC3=O |  | Ki | 8.8 nM
O=C(Nc1ccc2c(c1)C=CCP(=O)(O)O2)c1cccs1 | stopped-flow | Ki | > 10000 nM
COc1ccc(C(=O)[C@@H]2[C@@H](c3ccc(OC)cc3)[C@@H]3c4ccccc4/C(=N/NC(N)=S)[C@@H]3[C@H]2c2ccc(OC)cc2)cc1 (racemic) | absorbance | IC50 | 992 nM
N#C[Se]CCCCOc1ccc2c(-c3ccccc3)cc(=O)oc2c1 | stopped-flow | Ki | > 100000 nM
Cc1ccc([C@@H]2[C@@H](C(=O)c3cccs3)[C@H](c3ccco3)[C@H]3/C(=N\NC(N)=S)c4ccccc4[C@H]32)cc1 (racemic) | absorbance | IC50 | 844 nM
CC(C)c1cc2c(c(O)c1O)[C@@]13CCCC(C)(C)[C@@H]1[C@@H](O)[C@@H]2OC3=O |  | Ki | 3.57 nM
NC(=S)N/N=C1/c2ccccc2[C@@H]2[C@H]1[C@@H](c1cccs1)[C@H](C(=O)c1cccs1)[C@H]2c1cccs1 (racemic) | absorbance | IC50 | 510 nM
Cc1cc(=O)oc2cc(OCCCC[Se]C#N)ccc12 | stopped-flow | Ki | > 100000 nM
NC(=S)N/N=C1/c2ccccc2[C@@H]2[C@H]1[C@@H](c1ccc(F)cc1)[C@H](C(=O)c1ccc(F)cc1)[C@H]2c1ccc(F)cc1 (racemic) | absorbance | IC50 | 605 nM
CC(C)c1cc2c(c(O)c1O)[C@@]1(C(=O)O)CCCC(C)(C)[C@@H]1CC2 |  | IC50 | 3.77 nM
NC(=S)N/N=C1/c2ccccc2[C@@H]2[C@H]1[C@@H](c1ccc(Cl)cc1)[C@H](C(=O)c1ccc(Cl)cc1)[C@H]2c1ccc(Cl)cc1 (racemic) | absorbance | IC50 | 298 nM
O=C(Nc1ccc(F)cc1)Nc1ccc2c(c1)C=CCP(=O)(O)O2 | stopped-flow | Ki | > 10000 nM
